Rows were chosen to be rich in hits. Some 4.3% of all compounds tested hit in one or more screens of this group.
Rin1 Abl inh = human Rin1-Abl interaction inhibition | P00519+Q13671 | TR-FRET Rin1/Abl binding, biochemical | inhibition, % at 7.35 µM | 0.4% of 360,000 active | AID 588664; in the data active means inhibition above about 5%, passing the limit was not always enough
ALR inh = blocks human ALR sulfhydryl oxidase activity; purified ALR, DTT oxidation, H2O2 HRP-luminol luminescence; inhibition, % (concentration not given with the values); 3.8% of 290,000 active;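 active means mean replicate inhibition above about 79%, with every replicate also reaching it, limit read from the data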
PREPL inhibitor = inhibitors of human prolyl oligopeptidase-like enzyme PREPL | Q4J6C6 | 0.68% of 320,000 active | recombinant PREPL, fluorescence polarization activity-based probe | AID 2751 | inhibition, % at 5.96 µM
RBBP9 inh = blocks human serine hydrolase RBBP9. O75884. recombinant RBBP9, FP-Rh probe fluorescence polarization. inhibition, % at 7.94 µM. 0.2% of 220,000 active. AID 1515;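 active means inhibition above the campaign mean of all tested compounds plus 3 SD, cut at about 14% in these data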
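Test system: recombinant human RBBP9; Timing: 30 min then 45 min, 25 °C; Detection: fluorescence polarization; Control set: RBBP9 with DMSO as uninhibited control, no-protein wells as full inhibition; Compound dosing: one concentration, 7.94 µM nominal, 0.794% DMSO; Probe or stimulus: FP-Rh activity-based probe, 375 nM before mixing.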
UBC9 SUMO inh = blocks human SUMOylation mediated by UBC9 | AID 2006 | 0.36% of 290,000 active | P63279 | HTRF SUMOylation assay, SAE1/SAE2 + UBC9, in vitro | inhibition, % at 35 µM; in the data active means inhibition above about 50%, passing the limit was not always enough
UBC13 inh = blocks human UBC13 polyubiquitin chain formation. 0.47% of 330,000 active. inhibition, % at 20 µM. AID 485273. TR-FRET. P61088; in the data active means inhibition above about 45%, passing the limit was not always enough
PREPL confirm = confirmation of human PREPL enzyme inhibitors; shares compounds with PREPL inhibitor; recombinant PREPL, fluorescence polarization activity probe; inhibition, % at 5.96 µM; 67% of 2,000 active
Each line names hits and unclear results; the compound was inactive in the other large screens (follow-up assays come after a bar, where shown). Unless noted, no stated cut-off is given here; in the data, active means inhibition above about 43%; inactive means the rest.

O=C(N=C1SC2CS(=O)(=O)CC2N1Cc1ccc(Cl)cc1)C1CC1 (centres undefined)	none (no result: RBBP9 inh)
CC(C)NC(=O)c1ccc(NC(=O)CC2SC(N3CCCCC3)=NC2=O)cc1 (centres undefined)	PREPL inhibitor 80 (no result: RBBP9 inh, UBC9 SUMO inh) | PREPL confirm inactive
O=C(NC(c1ccc(-c2ccccc2)cc1)c1cnccn1)C1CCN(Cc2cccc(C(F)(F)F)c2)CC1 (centres undefined)	none (no result: ALR inh, PREPL inhibitor, RBBP9 inh, UBC9 SUMO inh, UBC13 inh)
O=C(c1ccc(CNc2c(N3CCCC3)c(=O)c2=O)cc1)N1CC=C(c2ccccc2)CC1	PREPL inhibitor 43 | PREPL confirm inactive
CCOC(=O)[C@H]1[C@H]2COc3ccc(OC)cc3[C@@H]2N2C(=O)[C@H](C)NC(=O)[C@@]12C	none (no result: RBBP9 inh, UBC9 SUMO inh)
CC(=O)Nc1ccc(OCC(O)CN2CCN(c3ccc(C)c(Cl)c3)CC2)cc1 (centres undefined)	ALR inh 98, PREPL inhibitor 44 | PREPL confirm inactive
O=c1cc(-c2ccc(O)cc2)oc2c(-c3c(O)cc(O)c4c(=O)cc(-c5ccc(O)cc5)oc34)c(O)cc(O)c12	PREPL inhibitor 51 (no result: ALR inh, RBBP9 inh, UBC9 SUMO inh) | PREPL confirm inactive
C[n+]1c(/C=C/c2ccc3c(c2)OCO3)ccc2ccccc21	none
O=C(CNS(=O)(=O)c1ccc(Cl)cc1)NC1CCCCC1	none (no result: RBBP9 inh, UBC9 SUMO inh)
Cc1cc(C(C)(C)C)cc(C)c1S(=O)(=O)N1CC(=O)Nc2ccccc21	none
CN1Cc2c(N3CCOCC3)nc3sc(C(=O)c4ccccc4)c(N)c3c2CC1(C)C	PREPL inhibitor 61 | PREPL confirm 64
CC1CCCN(Cc2c(O)ccc3c(=O)c(-c4nc5ccccc5s4)c(N)oc23)C1 (centres undefined)	PREPL inhibitor 65 | PREPL confirm 62
Cc1cc(C)c2nc(N3C(=O)C(O)=C(C(=O)c4ccco4)C3c3ccco3)sc2c1 (centres undefined)	ALR inh 98, PREPL inhibitor 44 (no result: RBBP9 inh) | PREPL confirm 53
CCOc1ccccc1C(=O)N(Cc1sccc1C)C1CCS(=O)(=O)C1 (centres undefined)	none (no result: RBBP9 inh)
Cc1cccc2cc(-c3ccccc3)c(-c3ccccc3)c[n+]12	PREPL inhibitor 58 (no result: UBC13 inh) | PREPL confirm 46
CCN(CC)S(=O)(=O)c1ccc(O)c(C(=O)OCC(=O)NC23CC4CC(CC(C4)C2)C3)c1	none (no result: RBBP9 inh, UBC9 SUMO inh)
CN1CCN(CCC(=O)N2c3ccccc3Sc3ccc(C(F)(F)F)cc32)CC1	none
Cn1cnc(C(=O)N2CCN(c3ccccc3)CC2)c1C(=O)N1CCN(c2ccccc2)CC1	PREPL inhibitor 45 (no result: RBBP9 inh, UBC9 SUMO inh) | PREPL confirm inactive
COC(=O)c1cc(-c2cccc(OC)c2)n[nH]1	none
O=C(NCCc1ccccc1)c1ccc2nc(-c3ccco3)c(-c3ccco3)nc2c1	PREPL inhibitor 74 | PREPL confirm 74
COc1ccc(NC(=O)c2sc3ncn(CC(=O)N4CCN(c5ccccn5)CC4)c(=O)c3c2C)cc1OC	PREPL inhibitor 58 (no result: RBBP9 inh) | PREPL confirm 49
Cc1cc2cc(CNC(=O)c3ccc(Br)o3)ccc2[nH]1	PREPL inhibitor 53 (no result: RBBP9 inh) | PREPL confirm inactive
COc1ccc2nc3n(c(=O)c2c1)-c1ncccc1C(=O)NC3Cc1ccccc1 (centres undefined)	none (no result: ALR inh, PREPL inhibitor, RBBP9 inh, UBC9 SUMO inh, UBC13 inh)
Cc1noc(C)c1CSCC(=O)Nc1ccc(S(C)(=O)=O)cc1	none (no result: RBBP9 inh, UBC9 SUMO inh)
CC(C)(O)c1cc2ccc(C#Cc3ccsc3)cc2c(=O)o1	none (no result: RBBP9 inh, UBC9 SUMO inh)
CCOCc1nnc(NC(=O)c2ccco2)s1	none
CCCCCNC(=O)c1ccc2c(=O)[nH]c3c(C(=O)NCC4CCCO4)sc(=S)n3c2c1 (centres undefined)	PREPL inhibitor 61 | PREPL confirm 57
CCC(C(=O)N1CCC(N2CCCCC2)CC1)n1nc(C)c2sc3ccccc3c2c1=O (centres undefined)	none (no result: RBBP9 inh)
O=C(O)c1ccc(Nc2ccc([N+](=O)[O-])c3nonc23)cc1	none (no result: PREPL inhibitor, RBBP9 inh)
COc1ccc(C(C)(O)c2nc(-c3ccc4c(c3)OCO4)cs2)cc1 (centres undefined)	none (no result: ALR inh, PREPL inhibitor, RBBP9 inh, UBC9 SUMO inh, UBC13 inh)
COc1ccc2cc1Oc1ccc(cc1)C[C@H]1c3cc(c(OC)cc3CCN1C)Oc1c(OC)c(OC)cc3c1[C@H](C2)N(C)CC3	PREPL inhibitor 61 (no result: RBBP9 inh) | PREPL confirm 60
CC(=O)c1cc(C(=O)Nc2ccc(C(=O)O)cc2)oc1C	none
COCCn1c(N)c(Sc2ccccc2[N+](=O)[O-])c(=O)[nH]c1=O	none
CC(Nc1nc(-c2ccc(F)cc2)cs1)c1nc2cc(Cl)c(N3CCCCC3)cc2n1CCOCCO (centres undefined)	PREPL inhibitor 55 (no result: RBBP9 inh, UBC9 SUMO inh) | PREPL confirm 50
O=C(Nc1ccn(CCCN2CCN(c3ccccc3)CC2)c(=O)n1)OCc1ccccc1	none (no result: ALR inh, PREPL inhibitor, RBBP9 inh, UBC9 SUMO inh, UBC13 inh)
Cc1cc(OCC(=O)OCC(=O)NC2CCS(=O)(=O)C2)ccc1Cl (centres undefined)	none (no result: ALR inh, PREPL inhibitor, RBBP9 inh, UBC9 SUMO inh, UBC13 inh)
CC1CCN(Cc2c(O)ccc3c(=O)c(-c4nc5ccccc5s4)c(N)oc23)CC1	PREPL inhibitor 44 | PREPL confirm inactive
O=C(C1=C[C@@H](c2ccccc2)C[C@@H](OCc2ccc(CO)cc2)O1)N1CCN(Cc2ccc3c(c2)OCO3)CC1	PREPL inhibitor 51 | PREPL confirm 56
CCOc1cc(/C=N/N=C2/NC(=O)C(CC(=O)O)S2)ccc1OCc1ccc(Cl)cc1Cl (centres undefined)	PREPL inhibitor 49 | PREPL confirm 64
Cc1cc(C)n2nc(SCC(=O)Nc3ccc(F)cc3[N+](=O)[O-])nc2n1	none (no result: ALR inh, RBBP9 inh, UBC9 SUMO inh)
COc1ccc(-c2cn3c(C)c(C(=O)N4CCc5ccccc5C4)sc3n2)cc1	PREPL inhibitor 50 (no result: RBBP9 inh) | PREPL confirm inactive
Cc1sc(NC(=O)c2ccccc2)c(C(c2ccc(Cl)cc2)N2CCN(CCO)CC2)c1C (centres undefined)	PREPL inhibitor 48 | PREPL confirm inactive
O=S(=O)(NCc1ccccc1)[C@@H]1CC2C=CC1C2 (some centres undefined)	none (no result: RBBP9 inh, UBC9 SUMO inh)
N=C1/C(=C\c2ccc(OC(=O)c3ccccc3Cl)cc2)C(=O)N=C2SC(N3CCOCC3)=NN12	PREPL inhibitor 53 (no result: RBBP9 inh) | PREPL confirm inactive
O=C(Oc1ccc(OC(=O)c2ccco2)c(S(=O)(=O)c2ccc(Br)cc2)c1)c1ccco1	PREPL inhibitor 94 | PREPL confirm 93
CN(C)S(=O)(=O)N1CCN(c2cccc(Cl)c2)CC1	none
COc1ccc(C(=O)CCN2CCCCCC2)cc1	none
Cc1c(O)ccc(/C=N/Nc2nc(-c3cccnc3)nc3ccccc23)c1O	PREPL inhibitor 72 | PREPL confirm 72
CC1CCN(C(=O)CSc2nnc3ccccn23)CC1	none (no result: RBBP9 inh, UBC9 SUMO inh)
O=C(Cc1ccccc1)Nc1ccc(N2CCCC2)cc1	PREPL inhibitor 60 | PREPL confirm inactive
COc1cccc(S(=O)(=O)N(C)C[C@@H]2OCc3cnnn3CCCC(=O)N([C@H](C)CO)C[C@@H]2C)c1	none (no result: ALR inh, PREPL inhibitor, RBBP9 inh, UBC9 SUMO inh, UBC13 inh)
O=C(CNC(=O)c1ccco1)NCC(c1ccco1)N1CCCCC1 (centres undefined)	PREPL inhibitor 73 (no result: RBBP9 inh, UBC9 SUMO inh) | PREPL confirm inactive

Compound activity as filed in PubChem.
